Experiments:
Oryctolagus cuniculus [1] = organism: Oryctolagus cuniculus; experiment: Mean dose of test compound at which a statistically significant increase was first observed and the dose for the maximum increase in QTc interval in rabbits (0.1-0.25); format: functional
Outline: (§1)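 Male New Zealand white rabbits (2.5-3.5 kg), anesthetized and instrumented. Methoxamine infused at 10 µg/kg/min; methoxamine baseline taken after 15 min. Compound, dissolved in 0.1 M fumaric acid in absolute EtOH and diluted with saline, given as a continuous iv infusion of 5 mg/kg over 30 min. QTc (QT/√RR) and MAPD90 followed over time; cumulative mg/kg dose recorded at first significant rise (one-way ANOVA, p≤0.05) and at maximum rise.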

Oryctolagus cuniculus [2] = organism: Oryctolagus cuniculus; experiment: Mean dose at which EADs (early after depolarizations) began to develop in rabbits; format: functional
Outline: (§2)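 Male New Zealand white rabbits (2.5-3.5 kg), anesthetized and instrumented. Methoxamine infused at 10 µg/kg/min; baseline taken after 15 min. Compound in 0.1 M fumaric acid/EtOH diluted with saline, infused IV at 5 mg/kg over 30 min. Readouts: QTc and MAPD90 maxima vs methoxamine baseline, with accumulated dose, and dose at EAD or PVT onset. ANOVA, p ≤ 0.05.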

Oryctolagus cuniculus [3] = organism: Oryctolagus cuniculus; experiment: Mean dose at which PVTs (Polymorphic ventricular tachyarrhythmias) were observed in rabbits; format: functional, Cardiac ventricle; outline: as §2
Oryctolagus cuniculus [4] = organism: Oryctolagus cuniculus; experiment: Maximum increase in the ventricular monophasic action potential duration at 90% repolarization from the methoxamine infusion baseline in rabbits; format: functional, Cardiac ventricle; outline: as §2
Oryctolagus cuniculus [5] = experiment: In vivo evaluation of potential efficacy observed as the maximum increase in QTc interval from the methoxamine infusion baseline in rabbits; format: functional; outline: as §2
Oryctolagus cuniculus [6] = organism: Oryctolagus cuniculus; experiment: Mean dose of test compound at which a statistically significant increase was first observed and the dose for the maximum increase in MAPD90 in rabbits (0.1-0.25); format: functional; outline: as §2
Homo sapiens = organism: Homo sapiens; experiment: Metabolic stability in relative to 31E observed on incubation with human liver microsomes; format: functional; conditions: Microsome
Outline: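 Pooled human liver microsomes, 1 mg protein/mL, in 50 mM potassium phosphate pH 7.4. Substrate at 0.4-0.5 µM final; preincubated at 37 °C, then started with an NADPH-generating system (isocitrate/isocitrate dehydrogenase). Aliquots taken up to 20 min and quenched in acetonitrile. Remaining substrate measured by reversed-phase HPLC with fluorescence detection. Log-concentration vs time slope taken; ratio reported as reference slope/test slope; values >20 treated as stable. Three experiments.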

Oryctolagus cuniculus [7] = organism: Oryctolagus cuniculus; experiment: Mean dose of test compound at which a statistically significant increase was first observed and the dose for the maximum increase in MAPD90 in rabbits (0.1-1.0); format: functional; outline: as §2
Oryctolagus cuniculus [8] = organism: Oryctolagus cuniculus; experiment: Mean dose of test compound at which a statistically significant increase was first observed and the dose for the maximum increase in QTc interval in rabbits (0.1-1.0); format: functional; outline: as §1
Oryctolagus cuniculus [9] = organism: Oryctolagus cuniculus; experiment: Mean dose of test compound at which a statistically significant increase was first observed and the dose for the maximum increase in QTc interval in rabbits (0.25-5.0); format: functional; outline: as §1
Oryctolagus cuniculus [10] = organism: Oryctolagus cuniculus; experiment: Mean dose of test compound at which a statistically significant increase was first observed and the dose for the maximum increase in MAPD90 in rabbits (0.25-5.0); format: functional; outline: as §1
Oryctolagus cuniculus [11] = organism: Oryctolagus cuniculus; experiment: Mean dose of test compound at which a statistically significant increase was first observed and the dose for the maximum increase in QTc interval in rabbits (0.2-1.0); format: functional; outline: as §1
Oryctolagus cuniculus [12] = organism: Oryctolagus cuniculus; experiment: Mean dose of test compound at which a statistically significant increase was first observed and the dose for the maximum increase in MAPD90 in rabbits (0.25-2.0); format: functional; outline: as §1
Oryctolagus cuniculus [13] = organism: Oryctolagus cuniculus; experiment: Mean dose of test compound at which a statistically significant increase was first observed and the dose for the maximum increase in MAPD90 in rabbits (0.25-0.5); format: functional; outline: as §2
Oryctolagus cuniculus [14] = organism: Oryctolagus cuniculus; experiment: Mean dose of test compound at which a statistically significant increase was first observed and the dose for the maximum increase in QTc interval in rabbits; format: functional; outline: as §1
Oryctolagus cuniculus [15] = organism: Oryctolagus cuniculus; experiment: Mean dose of test compound at which a statistically significant increase was first observed and the dose for the maximum increase in MAPD90 in rabbits (0.25-1.0); format: functional; outline: as §1
Oryctolagus cuniculus [16] = organism: Oryctolagus cuniculus; experiment: Mean dose of test compound at which a statistically significant increase was first observed and the dose for the maximum increase in MAPD90 in rabbits (0.5-1.0); format: functional; outline: as §1
Oryctolagus cuniculus [17] = organism: Oryctolagus cuniculus; experiment: Mean dose of test compound at which a statistically significant increase was first observed and the dose for the maximum increase in MAPD90 in rabbits; format: functional; outline: as §2
Oryctolagus cuniculus [18] = organism: Oryctolagus cuniculus; experiment: Mean dose of test compound at which a statistically significant increase was first observed and the dose for the maximum increase in MAPD90 in rabbits (0.1-5.0); format: functional; outline: as §2
Oryctolagus cuniculus [19] = organism: Oryctolagus cuniculus; experiment: Mean dose of test compound at which a statistically significant increase was first observed and the dose for the maximum increase in MAPD90 in rabbits (0.1-0.5); format: functional; outline: as §2
Oryctolagus cuniculus [20] = organism: Oryctolagus cuniculus; experiment: Mean dose of test compound at which a statistically significant increase was first observed and the dose for the maximum increase in MAPD90 in rabbits (0.5-2.0); format: functional; outline: as §1
Oryctolagus cuniculus [21] = organism: Oryctolagus cuniculus; experiment: Mean dose of test compound at which a statistically significant increase was first observed and the dose for the maximum increase in QTc interval in rabbits (0.1-0.5); format: functional; outline: as §1
Oryctolagus cuniculus [22] = organism: Oryctolagus cuniculus; experiment: Mean dose of test compound at which a statistically significant increase was first observed and the dose for the maximum increase in MAPD90 in rabbits (0.1-2.0); format: functional; outline: as §2

Row | SMILES | Dose (Oryctolagus cuniculus [2]) [mg/kg] | Dose (Oryctolagus cuniculus [3]) [mg/kg] | MAPD90 (Oryctolagus cuniculus [4]) [ms] | QTc interval (Oryctolagus cuniculus [5]) [ms] | Metabolic stability relative to 31E (Homo sapiens) [%] | Dose (Oryctolagus cuniculus [14]) [mg/kg] | further results
1 | CCN(CCCCCC(C)(C)F)CCC[C@@H](O)c1ccc(NS(C)(=O)=O)cc1 | 0.5 | 0.27 | 59 | 92 | – | – | Dose (Oryctolagus cuniculus [1]): 0.25 mg/kg; Dose (Oryctolagus cuniculus [6]): 0.25 mg/kg
2 | CCN(CCCCCC(C)F)CCC[C@H](O)c1ccc(NS(C)(=O)=O)cc1 (some centres not stated) | 0.2 | 0.4 | 90 | 130 | > 2000 | – | Dose (Oryctolagus cuniculus [1]): 0.25 mg/kg; Dose (Oryctolagus cuniculus [7]): 1 mg/kg
3 | CCN(CCCCCC(C)(F)F)CCC[C@H](O)c1ccc(NS(C)(=O)=O)cc1 | 0.3 | 0.3 | 92 | 106 | – | – | Dose (Oryctolagus cuniculus [6]): 0.25 mg/kg; Dose (Oryctolagus cuniculus [8]): 1 mg/kg
4 | CCN(CCCCCC(C)(C)F)CCC[C@H](O)c1ccc(NS(C)(=O)=O)cc1 | – | – | – | – | > 2000 | – | –
5 | CCN(CCCCCC(C)(C)F)CCCCc1ccc(NS(C)(=O)=O)cc1 | – | – | 90 | 105 | 300 | – | Dose (Oryctolagus cuniculus [9]): 5 mg/kg; Dose (Oryctolagus cuniculus [10]): 5 mg/kg
6 | CCN(CCCCC(C)(C)F)CCCC(O)c1ccc(NS(C)(=O)=O)cc1 (configuration not stated) | 1.4 | 3.6 | 178 | 174 | – | – | Dose (Oryctolagus cuniculus [11]): 1 mg/kg; Dose (Oryctolagus cuniculus [12]): 2 mg/kg
7 | CCN(CCCCCC(F)F)CCC[C@H](O)c1ccc(NS(C)(=O)=O)cc1 | 0.2 | 0.3 | 123 | 154 | – | – | Dose (Oryctolagus cuniculus [1]): 0.25 mg/kg; Dose (Oryctolagus cuniculus [13]): 0.5 mg/kg
8 | CCN(CCCCCC(C)(F)F)CCCC(O)c1ccc(NS(C)(=O)=O)cc1 (configuration not stated) | 0.4 | 0.7 | 118 | 96 | – | 0.25 | Dose (Oryctolagus cuniculus [15]): 1 mg/kg
9 | CCN(CCCCCC(C)(C)F)CCCC(O)c1ccc(NS(C)(=O)=O)cc1 (configuration not stated) | 0.9 | 0.25 | 96 | 136 | > 2000 | 0.25 | Dose (Oryctolagus cuniculus [16]): 1 mg/kg
10 | CCN(CCCCCCC(F)F)CCCC(O)c1ccc(NS(C)(=O)=O)cc1 (configuration not stated) | 0.3 | 0.3 | 48 | 71 | > 2000 | 0.25 | Dose (Oryctolagus cuniculus [17]): 0.25 mg/kg
11 | CCN(CCCCCCCF)CCC[C@H](O)c1ccc(NS(C)(=O)=O)cc1 | 0.25 | 0.9 | 76 | 105 | 400 | – | Dose (Oryctolagus cuniculus [1]): 0.25 mg/kg; Dose (Oryctolagus cuniculus [18]): 5 mg/kg
12 | CCN(CCCCCCC(F)F)CCC[C@H](O)c1ccc(NS(C)(=O)=O)cc1 | 0.5 | 0.25 | 58 | 118 | – | – | Dose (Oryctolagus cuniculus [1]): 0.25 mg/kg; Dose (Oryctolagus cuniculus [19]): 0.5 mg/kg
13 | CCN(CCCCCC(F)F)CCCC(O)c1ccc(NS(C)(=O)=O)cc1 (configuration not stated) | – | – | – | – | > 2000 | – | –
14 | CCN(CCCCCC(C)F)CCCC(O)c1ccc(NS(C)(=O)=O)cc1.O=C(O)/C=C/C(=O)O (configuration not stated) | 0.3 | 0.2 | 143 | 166 | 1300 | 0.25 | Dose (Oryctolagus cuniculus [17]): 0.25 mg/kg
15 | CCCCCCCN(CC)CCC[C@@H](O)c1ccc(NS(C)(=O)=O)cc1 | 0.2 | 0.3 | 69 | 112 | 100 | 0.25 | Dose (Oryctolagus cuniculus [15]): 1 mg/kg
16 | CCN(CCCCCC(C)(C)F)CCC[C@H](O)c1ccc(NS(C)(=O)=O)cc1 [TRECETILIDE] | – | – | 69 | 83 | – | – | Dose (Oryctolagus cuniculus [18]): 5 mg/kg; Dose (Oryctolagus cuniculus [8]): 1 mg/kg
17 | CCCCCCCN(CC)CCCC(O)c1ccc(NS(C)(=O)=O)cc1 (configuration not stated) [IBUTILIDE] | 1.7 | 1 | 65 | 85 | – | – | Dose (Oryctolagus cuniculus [9]): 5 mg/kg; Dose (Oryctolagus cuniculus [16]): 1 mg/kg
18 | CCN(CC/C=C/c1ccc(NS(C)(=O)=O)cc1)CCCCCC(C)F (configuration not stated) | 0.3 | 1.5 | 133 | 75 | 300 | 2 | Dose (Oryctolagus cuniculus [20]): 2 mg/kg
19 | CCN(CCCCCC(C)F)CCCCc1ccc(NS(C)(=O)=O)cc1 (configuration not stated) | 0.2 | 1.1 | 56 | 94 | 300 | – | Dose (Oryctolagus cuniculus [9]): 0.5 mg/kg; Dose (Oryctolagus cuniculus [16]): 1 mg/kg
20 | CCN(CCCCCCCF)CCCCc1ccc(NS(C)(=O)=O)cc1 | 1 | 0.1 | 52 | 96 | 100 | – | Dose (Oryctolagus cuniculus [21]): 0.5 mg/kg; Dose (Oryctolagus cuniculus [22]): 2 mg/kg
21 | CCCCCCCN(CC)CCC[C@H](O)c1ccc(NS(C)(=O)=O)cc1 | 1.6 | 0.2 | 105 | 145 | – | 0.25 | Dose (Oryctolagus cuniculus [10]): 5 mg/kg

Reference: ChEMBL document CHEMBL1134641, “Progress toward the development of a safe and effective agent for treating reentrant cardiac arrhythmias: synthesis and evaluation of ibutilide analogues with enhanced metabolic stability and diminished proarrhythmic potential” (2001)
